Assay results taken from ChEMBL document CHEMBL1955820, “Diazeniumdiolated carbamates: a novel class of nitric oxide donors” (Bioorg Med Chem, 2012).

What was measured:
[1] = Drug uptake in human TERT immortalized BJ-5ta cells by DAF-FM diacetate-based fluorescence assay; assay type: ADME, cell-based; conditions: htert-bj
Procedure, shortened: (§1)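 BJ-5ta cells, grown in DMEM:199 medium (4:1) with 10% fetal calf serum, were loaded with 2.5 µM DAF-FM diacetate in HBSS for 30 min at 37 °C, 5% CO2, then rinsed into fresh HBSS. Compound in DMSO was added at 10 µM final for 90 min, with DMSO as control. Fluorescence was read at ex 485/em 525 nm. Mean of 16 independent experiments.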

U-937 [2] = assay: Prodrug activation in human U937 cells assessed as intracellular NO-release by measuring increase in fluorescence at 10 uM after 90 mins by DAF-FM diacetate-based fluorescence assay relative to control; assay type: cell-based; conditions: u-937, 1.5 h
Procedure, shortened: (§2)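 U937 cells in RPMI 1640 with 10% fetal calf serum at 37 °C, 5% CO2. Probe loading used 2.5 µM DAF-FM diacetate in HBSS for 30 min. Cells were then spun down, rinsed and resuspended in fresh HBSS. Compound in DMSO was added at 10 µM final for 90 min, with DMSO as control. Fluorescence was read at ex 485/em 525 nm.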

[3] = Prodrug activation in human TERT immortalized BJ-5ta cells assessed as intracellular NO-release by measuring increase in fluorescence at 10 uM after 90 mins by DAF-FM diacetate-based fluorescence assay relative to control; assay type: cell-based; conditions: htert-bj, 1.5 h; procedure, shortened: as §1
[4] = Prodrug activation in PBS assessed as production of nitrous oxide per mol of prodrug by gas chromatography in presence of GSH; conditions: buffer
Procedure, shortened: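 Glutathione-activated release in pH 7.4 buffer with 3.6–3.9 mM GSH and 50 µM DTPA, argon-sparged, at 37 °C. Prodrug was injected from a 10 mM DMSO stock. N2O was measured by GC with electron capture detection on a packed ShinCarbon column: 90 to 200 °C at 20 °C/min, He carrier 30 mL/min.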

U-937 [5] = assay: Drug uptake in human U937 cells by DAF-FM diacetate-based fluorescence assay; assay type: ADME, cell-based; procedure, shortened: as §2

With `CC(C)N(C(=O)OC(C)(C)C)/[N+]([O-])=N/Oc1ccc([N+](=O)[O-])cc1[N+](=O)[O-]` the Drug uptake [1] was “Active”, the “fold change (FC)” value (U-937 [2]) was 10.5 and the “fold change (FC)” value [3] was 49.67. For the same compound, the Drug metabolism [4] was 0.02 mol/mol and the Drug uptake (U-937 [5]) was “Active”.

For `CC(=O)OCO/N=[N+](\[O-])N(C(=O)OC(C)(C)C)C(C)C`, the Drug uptake [1] was “Active”, the “fold change (FC)” value (U-937 [2]) was 5.56 and the “fold change (FC)” value [3] was 7.29. The Drug uptake (U-937 [5]) was “Active”.

With `CCOC(=O)N1CCN(/[N+]([O-])=N/Oc2ccc([N+](=O)[O-])cc2[N+](=O)[O-])CC1` the “fold change (FC)” value (U-937 [2]) was 2.64 and the “fold change (FC)” value [3] was 5.48.
